Experimental data taken from ChEMBL document CHEMBL4732168, “Dihydroquinazolines enhance 20S proteasome activity and induce degradation of α-synuclein, an intrinsically disordered protein associated with neurodegeneration” (Bioorg Med Chem Lett, 2021).

Legend:
Type in all cases: protein-complex assay
[1] = molecular target: T1, 20S proteasome (Homo sapiens) (UniProt P49721+P20618+P28074+P28062+P28065+P28072+P25786+P25787+P25788+P25789+P28066+P60900+O14818+Q8TAA3+P40306+A5LHX3+P49720+P28070+Q99436); assay: (§1) Activation of human 20S proteosome assessed as increase in 7-amino-4-methylcoumarin release at 30 uM using mixture of chymotrypsin-like Suc-LLVY-AMC, trypsin-like Boc-LRR-AMC and caspase-like Z-LLE-AM fluorogenic peptides as substrates preincubated for 15 mins followed by substrate mixture addition and measured for 1 hr by fluorescence assay relative to control; settings: filed as activator, time 75.0 min
Summary of the method: (§2)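 Purified human 20S proteasome pre-incubated 15 min at 37°C with compound (3, 10 or 30 μM) or DMSO vehicle. Substrate mix then added: Suc-LLVY-AMC, Boc-LRR-AMC and Z-LLE-AMC, 13.3 μM each. AMC fluorescence followed over 1 h. Fold increase in activity calculated against untreated 20S.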

[2] = molecular target: T1, 20S proteasome (Homo sapiens); assay: Activation of human 20S proteosome assessed as concentration required to cause double the proteosome activity using chymotrypsin-like Suc-LLVY-AMC, trypsin-like Boc-LRR-AMC and caspase-like Z-LLE-AM fluorogenic peptides as substrates; settings: filed as activator
Summary of the method: (§3)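 Human 20S proteasome activity measured by AMC fluorescence over time. Each fluorogenic substrate (CT-L Suc-LLVY-AMC, Tryp-L Boc-LRR-AMC, Casp-L Z-LLE-AMC) tested alone and as an equal-amount mixture. Six-point compound titration, 1.25–40 μM, run in triplicate. AC200, the concentration that doubles 20S activity, derived from the concentration-response curves.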

[3] = molecular target: T1, 20S proteasome (Homo sapiens); assay: Activation of human 20S proteosome assessed as fold increase in proteosome activity at 2 uM using mixture of chymotrypsin-like Suc-LLVY-AMC, trypsin-like Boc-LRR-AMC and caspase-like Z-LLE-AM fluorogenic peptides as substrates by fluorescence assay relative to control; settings: filed as activator
[4] = molecular target: T1, 20S proteasome (Homo sapiens); assay: Activation of human 20S proteosome assessed as concentration required to cause double the proteosome activity using chymotrypsin-like Suc-LLVY-AMC fluorogenic peptide as substrate; settings: filed as activator; summary of the method: as §3
[5] = molecular target: T1, 20S proteasome (Homo sapiens); assay: Activation of human 20S proteosome assessed as fold increase in proteosome activity at 12.9 uM using chymotrypsin-like Suc-LLVY-AMC fluorogenic peptide as substrate by fluorescence assay relative to control; settings: filed as activator
[6] = molecular target: T1, 20S proteasome (Homo sapiens); assay: Activation of human 20S proteosome assessed as concentration required to cause double the proteosome activity using caspase-like Z-LLE-AM fluorogenic peptide as substrate; settings: filed as activator; summary of the method: as §3
[7] = molecular target: T1, 20S proteasome (Homo sapiens); assay: Activation of human 20S proteosome assessed as fold increase in proteosome activity at 5.6 uM using caspase-like Z-LLE-AM fluorogenic peptide as substrate by fluorescence assay relative to control; settings: filed as activator
[8] = molecular target: T1, 20S proteasome (Homo sapiens); assay: Activation of human 20S proteosome assessed as concentration required to cause double the proteosome activity using trypsin-like Boc-LRR-AMC fluorogenic peptide as substrate; settings: filed as activator; summary of the method: as §3
[9] = molecular target: T1, 20S proteasome (Homo sapiens); assay: Activation of human 20S proteosome assessed as fold increase in proteosome activity at 5 uM using trypsin-like Boc-LRR-AMC fluorogenic peptide as substrate by fluorescence assay relative to control; settings: filed as activator
[10] = molecular target: T1, 20S proteasome (Homo sapiens); assay: as §1, with “3” for “30”; settings: filed as activator, time 75.0 min; summary of the method: as §2
[11] = molecular target: T1, 20S proteasome (Homo sapiens); assay: Activation of human 20S proteosome assessed as fold increase in proteosome activity at 2.3 uM using mixture of chymotrypsin-like Suc-LLVY-AMC, trypsin-like Boc-LRR-AMC and caspase-like Z-LLE-AM fluorogenic peptides as substrates by fluorescence assay relative to control; settings: filed as activator
[12] = molecular target: T1, 20S proteasome (Homo sapiens); assay: Activation of human 20S proteosome assessed as fold increase in proteosome activity at 8.1 uM using chymotrypsin-like Suc-LLVY-AMC fluorogenic peptide as substrate by fluorescence assay relative to control; settings: filed as activator
[13] = molecular target: T1, 20S proteasome (Homo sapiens); assay: Activation of human 20S proteosome assessed as fold increase in proteosome activity at 5.8 uM using caspase-like Z-LLE-AM fluorogenic peptide as substrate by fluorescence assay relative to control; settings: filed as activator
[14] = molecular target: T1, 20S proteasome (Homo sapiens); assay: Activation of human 20S proteosome assessed as fold increase in proteosome activity at 2.5 uM using trypsin-like Boc-LRR-AMC fluorogenic peptide as substrate by fluorescence assay relative to control; settings: filed as activator
[15] = molecular target: T1, 20S proteasome (Homo sapiens); assay: Activation of human 20S proteosome assessed as fold increase in proteosome activity at 1.3 uM using mixture of chymotrypsin-like Suc-LLVY-AMC, trypsin-like Boc-LRR-AMC and caspase-like Z-LLE-AM fluorogenic peptides as substrates by fluorescence assay relative to control; settings: filed as activator
[16] = molecular target: T1, 20S proteasome (Homo sapiens); assay: Activation of human 20S proteosome assessed as fold increase in proteosome activity at 10.5 uM using chymotrypsin-like Suc-LLVY-AMC fluorogenic peptide as substrate by fluorescence assay relative to control; settings: filed as activator
[17] = molecular target: T1, 20S proteasome (Homo sapiens); assay: Activation of human 20S proteosome assessed as fold increase in proteosome activity at 2.8 uM using caspase-like Z-LLE-AM fluorogenic peptide as substrate by fluorescence assay relative to control; settings: filed as activator
[18] = molecular target: T1, 20S proteasome (Homo sapiens); assay: Activation of human 20S proteosome assessed as fold increase in proteosome activity at 1.7 uM using trypsin-like Boc-LRR-AMC fluorogenic peptide as substrate by fluorescence assay relative to control; settings: filed as activator
[19] = molecular target: T1, 20S proteasome (Homo sapiens); assay: Induction of human 20S proteosome mediated human alpha-synuclein degradation; settings: filed as activator, dose 0.5-10 µM
Summary of the method: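 Compound pre-incubated with purified human 20S proteasome. Pure human α-synuclein then added and the mix incubated 4 h. Digests resolved and silver stained. α-Synuclein bands quantified using 20S proteasome subunits as loading control, n=3.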

COc1ccc2c(c1)N=C(c1ccccc1)N(c1ccccn1)C2c1ccccc1 (configuration not stated)
fold change (FC) [1]: 6.9

CCCCCCN1C(c2ccccc2)=Nc2cc(OC)ccc2C1c1ccccc1 (configuration not stated)
fold change (FC) [1]: 1.6

COc1ccc2c(c1)N=C(c1ccccc1)N(Cc1ccccc1)C2c1ccccc1 (configuration not stated)
fold change (FC) [1]: 7.9
AC200 [2]: 2 µM
fold change (FC) [3]: 10.1
AC200 [4]: 12.9 µM
fold change (FC) [5]: 5.6
AC200 [6]: 5.6 µM
fold change (FC) [7]: 13.4
AC200 [8]: 5 µM
fold change (FC) [9]: 11.7
Activity [10]: > 200%

CCCCCC1=Nc2cc(OC)ccc2C(c2ccccc2)N1Cc1ccccc1 (configuration not stated)
fold change (FC) [1]: 2.8

COc1ccc2c(c1)N=C(c1ccccc1)N(C1CCN(C)CC1)C2c1ccccc1 (configuration not stated)
fold change (FC) [1]: 1

COc1ccc2c(c1)N=C(c1ccccc1)N(c1ccccc1)C2c1ccccc1 (configuration not stated)
fold change (FC) [1]: 9.5
AC200 [2]: 2.3 µM
fold change (FC) [11]: 11.1
AC200 [4]: 8.1 µM
fold change (FC) [12]: 6.7
AC200 [6]: 5.8 µM
fold change (FC) [13]: 15.3
AC200 [8]: 2.5 µM
fold change (FC) [14]: 15
Activity [10]: > 200%

c1ccc(CN2C(c3ccccc3)=Nc3ccccc3C2c2ccccc2)cc1 (configuration not stated)
fold change (FC) [1]: 4

COc1ccc2c(c1)N=C(c1ccccc1)N(CC1CCCCC1)C2c1ccccc1 (configuration not stated)
fold change (FC) [1]: 8.2

COc1ccc2c(c1)N=C(C1CCCCC1)N(Cc1ccccc1)C2c1ccccc1 (configuration not stated)
fold change (FC) [1]: 6.5

COc1ccc2c(c1)N=C(C1CC1)N(Cc1ccccc1)C2c1ccccc1 (configuration not stated)
fold change (FC) [1]: 2.7

COc1ccc2c(c1)N=C(c1ccccc1)N(C1CCN(Cc3ccccc3)CC1)C2c1ccccc1 (configuration not stated)
fold change (FC) [1]: 7
AC200 [2]: 1.3 µM
fold change (FC) [15]: 5.5
AC200 [4]: 10.5 µM
fold change (FC) [16]: 3.8
AC200 [6]: 2.8 µM
fold change (FC) [17]: 10.6
AC200 [8]: 1.7 µM
fold change (FC) [18]: 8.7
Activity [19]: Dose-dependent effect
Activity [10]: > 200%

COc1ccc2c(c1)N=C(c1ccccc1)N(CCc1ccccn1)C2c1ccccc1 (configuration not stated)
fold change (FC) [1]: 2.8

COc1ccc2c(c1)N=C(c1ccccc1)N(CC#N)C2c1ccccc1 (configuration not stated)
fold change (FC) [1]: 2.7

COc1ccc2c(c1)N=C(C)N(Cc1ccccc1)C2c1ccccc1 (configuration not stated)
fold change (FC) [1]: 1.8

COc1ccc2c(c1)N=C(C(C)C)N(Cc1ccccc1)C2c1ccccc1 (configuration not stated)
fold change (FC) [1]: 2.3

COc1ccc2c(c1)N=C(c1ccccc1)N(CC1CCOCC1)C2c1ccccc1 (configuration not stated)
fold change (FC) [1]: 1.6

Cc1ccc2c(c1)N=C(c1ccccc1)N(Cc1ccccc1)C2c1ccccc1 (configuration not stated)
fold change (FC) [1]: 8.1

CCCCCc1ccc2c(c1)N=C(c1ccccc1)N(Cc1ccccc1)C2c1ccccc1 (configuration not stated)
fold change (FC) [1]: 2.8

C=CCN1C(c2ccccc2)=Nc2cc(OC)ccc2C1c1ccccc1 (configuration not stated)
fold change (FC) [1]: 2.3

COc1ccc2c(c1)N=C(c1ccccc1)N(Cc1ccccn1)C2c1ccccc1 (configuration not stated)
fold change (FC) [1]: 2

COc1ccc2c(c1)N=C(c1ccccc1)N(c1cccnc1)C2c1ccccc1 (configuration not stated)
fold change (FC) [1]: 5.9

COc1ccc2c(c1)N=C(c1ccccc1)N(c1cccc3cccnc13)C2c1ccccc1 (configuration not stated)
fold change (FC) [1]: 5.3

COc1ccc2c(c1)N=C(c1ccccc1)N(CC1CCN(C)CC1)C2c1ccccc1 (configuration not stated)
fold change (FC) [1]: 1.2

COc1ccc2c(c1)N=C(c1ccccc1)N(C1CCCCC1)C2c1ccccc1 (configuration not stated)
fold change (FC) [1]: 6.7
